Laboratory results published in ChEMBL document CHEMBL1154153, “Design, synthesis and antimycobacterial activity of some novel imidazo[1,2-c]pyrimidines” (2009).
In brackets after ≈: the same amount, converted by molar mass.

Experiments:
Type in all cases: functional
[1] = test system: Mycobacterium tuberculosis; assay: Antimycobacterial activity against Mycobacterium tuberculosis H37Rv after 30 days by serial dilution technique
How it was run: (§1)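 H37Rv kept on L–J medium at 37 °C. Inoculum made by homogenizing growth with glass beads in Tween-albumin Middlebrook 7H9, letting large particles settle, and adjusting the supernatant to 3 ×10⁸ CFU by McFarland standard, with CFU/mL checked by plating. 0.1 mL went onto L–J slants with Gruft supplement holding serially diluted compound. Incubated 37 °C, read at 14, 21, 30 days. MIC was the lowest concentration with clear tubes; triplicate.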

[2] = test system: Mycobacterium tuberculosis; assay: Antimycobacterial activity against Mycobacterium tuberculosis H37Rv after 21 days by serial dilution technique; settings: 504 h; how it was run: as §1
[3] = test system: Mycobacterium tuberculosis; assay: Antimycobacterial activity against Mycobacterium tuberculosis H37Rv after 14 days by serial dilution technique; settings: 336 h; how it was run: as §1

| SMILES | MIC [1] [µg/mL] | MIC [2] [µg/mL] | MIC [3] [µg/mL] |
| --- | --- | --- | --- |
| CCOC(=O)C1=C(Nc2ccc(Cl)cc2)N=CN2CCN=C12 | 20 (≈ 62.7 µM) | 5 (≈ 15.7 µM) | 5 (≈ 15.7 µM) |
| CCOC(=O)C1=C(Nc2cccc(C(F)(F)F)c2)N=CN2CCN=C12 | > 200 | 100 (≈ 284 µM) | 100 (≈ 284 µM) |
| CCOC(=O)C1=C(Nc2ccccc2F)N=C(c2ccccc2)N2CCN=C12 | > 200 | > 200 | > 200 |
| CCOC(=O)C1=C(Nc2ccccc2)N=CN2CCN=C12 | 50 (≈ 176 µM) | 20 (≈ 70.3 µM) | 20 (≈ 70.3 µM) |
| CCOC(=O)C1=C(Nc2ccccc2F)N=CN2CCN=C12 | 50 (≈ 165 µM) | 5 (≈ 16.5 µM) | 5 (≈ 16.5 µM) |
| CCOC(=O)C1=C(Nc2ccccc2)N=C(c2ccccc2)N2CCN=C12 | 100 (≈ 277 µM) | 50 (≈ 139 µM) | 50 (≈ 139 µM) |
| CCOC(=O)C1=C(Nc2cccc(Cl)c2)N=CN2CCN=C12 | > 200 | > 200 | > 200 |
| CCOC(=O)C1=C(Nc2ccc(F)cc2)N=CN2CCN=C12 | 20 (≈ 66.2 µM) | 5 (≈ 16.5 µM) | 5 (≈ 16.5 µM) |
| CCOC(=O)C1=C(NC)N=C(c2ccccc2)N2CCN=C12 | > 200 | > 200 | > 200 |
| CCOC(=O)C1=C(Nc2cccc(Cl)c2)N=C(c2ccccc2)N2CCN=C12 | > 200 | > 200 | > 200 |
| CCOC(=O)C1=C(NC)N=CN2CCN=C12 | > 200 | > 200 | > 200 |
| CCNC1=C(C(=O)OCC)C2=NCCN2C=N1 | > 200 | > 200 | > 200 |
| NCC[C@H](O)C(=O)N[C@@H]1C[C@H](N)[C@@H](O[C@H]2O[C@H](CN)[C@@H](O)[C@H](O)[C@H]2O)[C@H](O)[C@H]1O[C@H]1O[C@H](CO)[C@@H](O)[C@H](N)[C@H]1O [AMIKACIN] | 2 (≈ 3.42 µM) | 2 (≈ 3.42 µM) | 2 (≈ 3.42 µM) |
| CCOC(=O)C1=C(Nc2ccc(OC)cc2)N=CN2CCN=C12 | 20 (≈ 63.6 µM) | 2 (≈ 6.36 µM) | 2 (≈ 6.36 µM) |
| CO[C@H]1/C=C/O[C@@]2(C)Oc3c(C)c(O)c4c(c3C2=O)C2=NC3(CCN(CC(C)C)CC3)NC2=C(NC(=O)/C(C)=C\C=C\[C@H](C)[C@H](O)[C@@H](C)[C@@H](O)[C@@H](C)[C@H](OC(C)=O)[C@@H]1C)C4=O [RIFABUTIN] | 0.05 (≈ 0.059 µM) | 0.05 (≈ 0.059 µM) | 0.05 (≈ 0.059 µM) |
| CCOC(=O)C1=C(Nc2ccccc2Cl)N=C(c2ccccc2)N2CCN=C12 | > 200 | > 200 | > 200 |

| SMILES | MIC [1] [µg/mL] | MIC [2] [µg/mL] | MIC [3] [µg/mL] |
| --- | --- | --- | --- |
| CCOC(=O)C1=C(NCc2ccccc2)N=CN2CCN=C12 | 100 (≈ 335 µM) | 20 (≈ 67 µM) | 20 (≈ 67 µM) |
| CCOC(=O)C1=C(Nc2ccc(C)cc2)N=C(c2ccccc2)N2CCN=C12 | > 200 | 100 (≈ 267 µM) | 100 (≈ 267 µM) |
| CCOC(=O)C1=C(Nc2ccc(OC)cc2)N=C(c2ccccc2)N2CCN=C12 | 50 (≈ 128 µM) | 5 (≈ 12.8 µM) | 5 (≈ 12.8 µM) |
| CCOC(=O)C1=C(Nc2ccc(C)cc2)N=CN2CCN=C12 | 50 (≈ 168 µM) | 5 (≈ 16.8 µM) | 5 (≈ 16.8 µM) |
| CCOC(=O)C1=C(Nc2ccc(Br)cc2)N=C(c2ccccc2)N2CCN=C12 | > 200 | 100 (≈ 228 µM) | 100 (≈ 228 µM) |
| CCOC(=O)C1=C(Nc2ccccc2Cl)N=CN2CCN=C12 | > 200 | > 200 | > 200 |
| CCOC(=O)C1=C(Nc2ccccc2C)N=C(c2ccccc2)N2CCN=C12 | > 200 | 100 (≈ 267 µM) | 100 (≈ 267 µM) |
| CCOC(=O)C1=C(Nc2ccccc2OC)N=CN2CCN=C12 | > 200 | > 200 | > 200 |
| CCOC(=O)C1=C(NCc2ccccc2)N=C(c2ccccc2)N2CCN=C12 | > 200 | > 200 | > 200 |
| CCOC(=O)C1=C(Nc2ccc(Cl)cc2)N=C(c2ccccc2)N2CCN=C12 | 50 (≈ 127 µM) | 20 (≈ 50.7 µM) | 20 (≈ 50.7 µM) |
| CCNC1=C(C(=O)OCC)C2=NCCN2C(c2ccccc2)=N1 | > 200 | > 200 | > 200 |
| CCOC(=O)C1=C(Nc2cccc(C)c2)N=CN2CCN=C12 | > 200 | > 200 | > 200 |
| CCOC(=O)C1=C(Nc2ccccc2C)N=CN2CCN=C12 | > 200 | > 200 | > 200 |
| CCOC(=O)C1=C(Nc2ccc(Br)cc2)N=CN2CCN=C12 | 100 (≈ 275 µM) | 50 (≈ 138 µM) | 50 (≈ 138 µM) |
| CCOC(=O)C1=C(Nc2ccccc2OC)N=C(c2ccccc2)N2CCN=C12 | > 200 | > 200 | > 200 |
| CCOC(=O)C1=C(Nc2ccc(F)cc2)N=C(c2ccccc2)N2CCN=C12 | 20 (≈ 52.9 µM) | 5 (≈ 13.2 µM) | 5 (≈ 13.2 µM) |
